# Reference: the M2OR odorant receptor database
# How the values were obtained:
# Settings in all cases: stereoisomer not certain
# [1] = test system: OR2C1
# Procedure, shortened: (§1)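 Values were gathered from published papers (main text and supplementary material), with extra details requested from the original authors when needed, and checked for typos and inconsistencies. Each receptor–molecule pair is called responsive (active) if the original authors judged the measured signal statistically different from baseline, and non-responsive (inactive) otherwise. Assay methods varied by source, often transient mammalian cell-line luciferase assays. Recorded details include cell line, G-protein, co-transfected protein and tags.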
# Target sequence in this assay (as listed by the source): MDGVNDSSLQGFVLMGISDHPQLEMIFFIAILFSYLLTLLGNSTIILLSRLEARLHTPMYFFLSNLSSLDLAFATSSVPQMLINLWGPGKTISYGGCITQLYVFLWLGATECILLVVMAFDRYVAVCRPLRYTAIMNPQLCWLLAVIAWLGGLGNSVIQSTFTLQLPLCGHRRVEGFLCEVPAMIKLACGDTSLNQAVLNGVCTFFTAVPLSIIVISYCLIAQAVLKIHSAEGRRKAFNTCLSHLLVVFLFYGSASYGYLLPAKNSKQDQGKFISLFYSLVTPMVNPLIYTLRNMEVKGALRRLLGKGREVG
# [2] = test system: OR2C1; remark: listed apart in the source
# Procedure, shortened: as §1
# Target sequence in this assay (as listed by the source): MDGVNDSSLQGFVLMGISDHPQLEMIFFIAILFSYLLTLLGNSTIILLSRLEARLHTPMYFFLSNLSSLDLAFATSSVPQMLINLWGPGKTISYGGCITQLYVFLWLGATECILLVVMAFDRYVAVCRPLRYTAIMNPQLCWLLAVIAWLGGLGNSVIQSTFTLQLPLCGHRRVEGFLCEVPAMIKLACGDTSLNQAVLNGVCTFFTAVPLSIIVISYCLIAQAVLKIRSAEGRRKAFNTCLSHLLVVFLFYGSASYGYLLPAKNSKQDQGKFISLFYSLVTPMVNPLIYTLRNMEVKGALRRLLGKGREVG
# [3] = test system: OR2C1; remark: listed apart in the source
# Procedure, shortened: as §1
# Target sequence in this assay (as listed by the source): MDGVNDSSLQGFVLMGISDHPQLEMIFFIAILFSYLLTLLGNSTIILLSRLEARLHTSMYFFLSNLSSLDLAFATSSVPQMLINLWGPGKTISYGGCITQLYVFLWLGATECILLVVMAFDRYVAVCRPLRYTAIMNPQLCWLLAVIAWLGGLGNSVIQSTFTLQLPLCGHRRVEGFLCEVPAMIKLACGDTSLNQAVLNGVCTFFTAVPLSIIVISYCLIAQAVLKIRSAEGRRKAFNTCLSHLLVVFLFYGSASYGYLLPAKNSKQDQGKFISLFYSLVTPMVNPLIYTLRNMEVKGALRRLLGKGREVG
# [4] = test system: OR2C1; remark: listed apart in the source
# Procedure, shortened: as §1
# Target sequence in this assay (as listed by the source): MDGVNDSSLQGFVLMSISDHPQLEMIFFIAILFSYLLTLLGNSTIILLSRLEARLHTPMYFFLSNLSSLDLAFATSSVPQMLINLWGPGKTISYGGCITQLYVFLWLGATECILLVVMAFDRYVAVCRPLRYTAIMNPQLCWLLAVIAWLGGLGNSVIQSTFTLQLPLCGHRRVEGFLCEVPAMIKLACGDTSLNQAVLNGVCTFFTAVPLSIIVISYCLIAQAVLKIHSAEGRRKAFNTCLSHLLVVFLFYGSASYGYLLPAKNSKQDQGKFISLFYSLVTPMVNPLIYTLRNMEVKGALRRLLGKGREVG
# [5] = test system: OR2C1; remark: listed apart in the source
# Procedure, shortened: as §1
# Target sequence in this assay (as listed by the source): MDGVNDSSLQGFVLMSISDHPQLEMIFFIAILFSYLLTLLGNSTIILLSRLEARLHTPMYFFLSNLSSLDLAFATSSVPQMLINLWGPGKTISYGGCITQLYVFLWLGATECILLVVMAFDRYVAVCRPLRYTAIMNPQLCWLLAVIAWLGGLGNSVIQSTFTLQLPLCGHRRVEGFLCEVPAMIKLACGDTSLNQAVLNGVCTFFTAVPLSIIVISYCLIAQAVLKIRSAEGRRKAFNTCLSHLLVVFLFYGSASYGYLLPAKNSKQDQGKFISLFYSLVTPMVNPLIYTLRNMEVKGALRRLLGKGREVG
# [6] = test system: OR2C1; remark: listed apart in the source
# Procedure, shortened: as §1
# Target sequence in this assay (as listed by the source): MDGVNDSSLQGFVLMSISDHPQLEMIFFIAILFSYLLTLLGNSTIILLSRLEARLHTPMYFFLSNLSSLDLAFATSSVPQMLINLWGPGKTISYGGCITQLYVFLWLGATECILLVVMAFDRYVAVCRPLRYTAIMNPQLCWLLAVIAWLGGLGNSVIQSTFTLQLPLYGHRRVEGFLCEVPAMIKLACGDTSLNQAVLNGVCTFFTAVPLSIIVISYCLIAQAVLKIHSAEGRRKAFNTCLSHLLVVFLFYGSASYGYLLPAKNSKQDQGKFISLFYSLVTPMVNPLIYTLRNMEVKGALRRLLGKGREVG
# [7] = target: OR2C3 (Homo sapiens) (UniProt Q8N628)
# Sequence of OR2C3 (Homo sapiens) (Q8N628 whole entry): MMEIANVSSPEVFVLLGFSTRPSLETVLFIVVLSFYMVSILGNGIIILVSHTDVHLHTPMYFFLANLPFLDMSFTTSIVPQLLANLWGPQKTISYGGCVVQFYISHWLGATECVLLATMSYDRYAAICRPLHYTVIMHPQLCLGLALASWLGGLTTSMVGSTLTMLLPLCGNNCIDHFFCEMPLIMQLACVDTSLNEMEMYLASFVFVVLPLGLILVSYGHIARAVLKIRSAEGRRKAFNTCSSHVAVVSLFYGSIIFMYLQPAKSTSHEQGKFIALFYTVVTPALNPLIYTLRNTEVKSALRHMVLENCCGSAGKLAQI
# Procedure, shortened: as §1
# [8] = target: OR2D2 (Homo sapiens) (UniProt Q9H210)
# Sequence of OR2D2 (Homo sapiens) (Q9H210 whole entry): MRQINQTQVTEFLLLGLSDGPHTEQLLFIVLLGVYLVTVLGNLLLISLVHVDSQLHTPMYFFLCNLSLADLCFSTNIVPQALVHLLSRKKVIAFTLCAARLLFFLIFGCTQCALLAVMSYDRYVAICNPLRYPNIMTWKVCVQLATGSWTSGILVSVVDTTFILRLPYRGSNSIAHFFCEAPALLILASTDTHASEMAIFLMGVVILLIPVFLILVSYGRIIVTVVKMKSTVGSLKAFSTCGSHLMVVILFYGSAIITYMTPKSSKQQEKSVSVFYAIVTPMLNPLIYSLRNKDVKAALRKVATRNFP
# Procedure, shortened: as §1
# [9] = test system: OR2C3
# Procedure, shortened: as §1
# Target sequence in this assay (as listed by the source): as the sequence (Q8N628 whole entry) above, with T20A, P68S, L289V counted along it
# [10] = test system: OR2C3; remark: listed apart in the source
# Procedure, shortened: as §1
# Target sequence in this assay (as listed by the source): as the sequence (Q8N628 whole entry) above, with P68S counted along it
smiles,measurement,setting,value
O=CC=Cc1ccccc1,odorant receptor agonist call,[1],inactive
same,odorant receptor agonist call,[2],inactive
same,odorant receptor agonist call,[3],inactive
same,odorant receptor agonist call,[4],inactive
same,odorant receptor agonist call,[5],active
same,odorant receptor agonist call,[6],active
Cc1c([N+](=O)[O-])c(C)c([N+](=O)[O-])c(C(C)(C)C)c1[N+](=O)[O-],odorant receptor agonist call,[7],inactive
same,odorant receptor agonist call,[8],inactive
C=CCOC(=O)Cc1ccccc1,odorant receptor agonist call,[2],inactive
same,odorant receptor agonist call,[9],inactive
same,odorant receptor agonist call,[10],inactive
same,odorant receptor agonist call,[8],inactive
